{"data": "Experimental data collected from several papers", "CNR2": "Cannabinoid receptor 2 (CNR2, Homo sapiens, UniProt P34972)", "BRD9": "Bromodomain-containing protein 9 (BRD9, Homo sapiens, UniProt Q9H8M2)", "ACVR2A": "Activin receptor type-2A (ACVR2A, Homo sapiens, UniProt P27037)", "note": "Each line is one published result; the experiments were not run side by side."}
{"Structure (SMILES)": "CC(=O)ON=C1C=CC(=C(C#N)c2ccccc2)C=C1", "target": "Serine/threonine-protein kinase haspin (HASPIN, Homo sapiens, UniProt Q8TF76)", "test": "enzyme activity, inhibitor, ADP detection", "conditions": "20 µM", "endpoint": "activity vs control", "value": "57%"}
{"Structure (SMILES)": "CN(C)CCOC(=O)COc1ccc(Cl)cc1", "target": "CNR2", "test": "ligand displacement, radioligand", "conditions": "1 µM, cell membranes", "endpoint": "inhibition", "value": "-3.85%"}
{"Structure (SMILES)": "Cc1ncc(-c2cc3cc(-c4c(C)ccc(O)c4C)cnc3[nH]2)cn1", "target": "Membrane-associated tyrosine- and threonine-specific cdc2-inhibitory kinase (PKMYT1, Homo sapiens, UniProt Q99640)", "test": "cell-free assay, TR-FRET", "conditions": "3.333 µM", "endpoint": "inhibition", "value": "104%"}
{"Structure (SMILES)": "Cc1cc(O)c(-c2ccc([C@@H](C)CN(C)C)cc2)c2c1[nH]c(=O)c1sccc12", "target": "STE20-related kinase adapter protein beta (Homo sapiens, UniProt Q9C0K7)", "test": "enzyme activity, inhibitor", "conditions": "0.1 µM, lysate", "endpoint": "inhibition", "value": "18.9%"}
{"Structure (SMILES)": "COc1cc(C(C)(C)O)c(OC)cc1-c1cc(C(C)=O)n2ccccc12", "target": "BRD9", "test": "thermal stability, DSF", "conditions": "200 µM", "endpoint": "ΔTm", "value": "10.5 °C"}
{"Structure (SMILES)": "CCCCC(=O)Nc1ccc(-c2ccc3ncn(CCC)c(=O)c3c2)cn1", "target": "ACVR2A", "test": "binding, competition with immobilised ligand", "conditions": "0.5 µM", "endpoint": "remaining binding", "value": "95%"}
{"Structure (SMILES)": "CCN1/C(=C/C(C)=O)Sc2ccc(F)cc21", "target": "CNR2", "test": "ligand displacement, radioligand", "conditions": "10 µM", "endpoint": "inhibition", "value": "16.8%"}
{"Structure (SMILES)": "COc1cc(-c2cc(C(C)=O)n3ccccc23)cc(OC)c1CN1CC(O)C1", "target": "BRD9", "test": "thermal stability, DSF", "conditions": "200 µM", "endpoint": "ΔTm", "value": "14.8 °C"}
{"Structure (SMILES)": "COc1ccc2oc(-c3ccc4nc(N)oc4c3)c/c(=N\\c3ccccc3NC(=O)CCN)c2c1", "target": "ACVR2A", "test": "binding, competition with immobilised ligand", "conditions": "1 µM", "endpoint": "remaining binding", "value": "109%"}
{"Structure (SMILES)": "COc1cc(-c2cc(C(C)=O)n3ccccc23)c(OC)cc1C(=O)N1CCOCC1", "target": "BRD9", "test": "thermal stability, DSF", "conditions": "200 µM", "endpoint": "ΔTm", "value": "13.8 °C"}
{"Structure (SMILES)": "NC/C(=C\\F)COc1cccc(Cn2c(=S)[nH]c(=O)c3[nH]cnc32)c1", "target": "Beta-2 adrenergic receptor (ADRB2, Homo sapiens, UniProt P07550)", "test": "ligand displacement, radioligand", "conditions": "10 µM", "endpoint": "inhibition", "value": "< 50%"}
{"Structure (SMILES)": "C1=C/COCc2cc(ccc2OCCN2CCCC2)Nc2nccc(n2)-c2cccc(c2)COC/1", "target": "Bone morphogenetic protein receptor type-1A (BMPR1A, Homo sapiens, UniProt P36894)", "test": "binding", "conditions": "0.1 µM", "endpoint": "remaining binding", "value": "89%"}
{"Structure (SMILES)": "CCN(C)Cc1c(OC)cc(-c2cc(C(C)=O)n3ccccc23)cc1OC", "target": "BRD9", "test": "thermal stability, DSF", "conditions": "200 µM", "endpoint": "ΔTm", "value": "15.5 °C"}
